Assay results published in article PMC7781011 (Journal of Inflammation Research, 2020).
“Also recorded” adds a separate entry of the source. Like-named read-outs stand apart in the source and are kept apart here.

What was measured:
[1] = molecular target: T1, mouse 5-LOX (Mus musculus, UniProt P48999); assay: Cell-free fluorometric 5-LOX assay; format: biochemical
T1 sequence (P48999 1-674): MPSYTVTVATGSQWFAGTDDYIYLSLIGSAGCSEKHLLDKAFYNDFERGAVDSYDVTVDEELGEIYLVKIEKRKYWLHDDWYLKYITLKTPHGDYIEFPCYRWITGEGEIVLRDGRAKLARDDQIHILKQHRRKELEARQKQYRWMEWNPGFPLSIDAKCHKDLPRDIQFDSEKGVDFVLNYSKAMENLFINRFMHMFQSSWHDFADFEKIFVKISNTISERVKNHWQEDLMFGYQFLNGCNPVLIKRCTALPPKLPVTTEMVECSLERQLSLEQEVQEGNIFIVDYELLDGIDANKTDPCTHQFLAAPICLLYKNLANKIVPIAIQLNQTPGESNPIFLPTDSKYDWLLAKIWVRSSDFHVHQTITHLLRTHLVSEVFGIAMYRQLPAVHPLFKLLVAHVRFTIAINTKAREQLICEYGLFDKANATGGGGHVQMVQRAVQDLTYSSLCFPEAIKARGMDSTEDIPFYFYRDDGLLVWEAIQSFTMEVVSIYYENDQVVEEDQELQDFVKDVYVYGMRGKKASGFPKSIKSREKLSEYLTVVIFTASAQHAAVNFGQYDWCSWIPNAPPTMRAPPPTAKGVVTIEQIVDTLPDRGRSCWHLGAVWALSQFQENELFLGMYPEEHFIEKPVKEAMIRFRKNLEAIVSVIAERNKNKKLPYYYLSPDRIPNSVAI

[2] = molecular target: T2, human 5-LOX (Homo sapiens, UniProt P09917); assay: Cell-free fluorometric 5-LOX assay; format: biochemical; conditions: IC50 5-LOX
T2 sequence (P09917 1-674): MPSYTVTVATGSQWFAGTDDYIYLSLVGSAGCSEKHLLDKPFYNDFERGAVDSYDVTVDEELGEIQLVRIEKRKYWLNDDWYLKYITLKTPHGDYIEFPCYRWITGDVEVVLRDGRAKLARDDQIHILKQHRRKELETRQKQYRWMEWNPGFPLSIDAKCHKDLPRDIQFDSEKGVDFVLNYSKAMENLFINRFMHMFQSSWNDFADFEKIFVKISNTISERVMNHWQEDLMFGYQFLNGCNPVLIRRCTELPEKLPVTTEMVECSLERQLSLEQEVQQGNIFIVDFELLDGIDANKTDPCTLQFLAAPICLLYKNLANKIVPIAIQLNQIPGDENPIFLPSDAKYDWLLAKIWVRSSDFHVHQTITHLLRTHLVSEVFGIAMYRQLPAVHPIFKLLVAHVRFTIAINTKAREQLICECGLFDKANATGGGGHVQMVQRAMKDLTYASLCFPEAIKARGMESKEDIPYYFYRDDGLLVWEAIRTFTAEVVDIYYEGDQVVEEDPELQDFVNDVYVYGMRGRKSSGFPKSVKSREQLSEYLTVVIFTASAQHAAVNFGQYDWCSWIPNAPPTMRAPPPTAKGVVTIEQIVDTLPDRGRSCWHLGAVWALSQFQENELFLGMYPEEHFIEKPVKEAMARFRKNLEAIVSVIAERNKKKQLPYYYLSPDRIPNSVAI

[3] = molecular target: T3, human mPGES-1 (Homo sapiens, UniProt O14684); assay: Cell-free mPGES-1 assay; format: biochemical
T3 sequence (O14684 1-152): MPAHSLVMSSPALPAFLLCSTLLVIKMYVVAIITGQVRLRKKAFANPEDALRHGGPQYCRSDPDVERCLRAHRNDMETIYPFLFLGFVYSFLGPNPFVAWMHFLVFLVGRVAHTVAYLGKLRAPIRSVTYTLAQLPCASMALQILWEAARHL
Outline: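 Enzyme in 15 mM Tris-HCl pH 7.4 with 1 mM GSH, preincubated 20 min with compound (0.1–100 µM); plate held 15 min at 20°C. PGH2 (final 2.8 µM) added, 45 s at room temperature, then stopped with SnCl2 in 1N HCl. PGE2 by ELISA, in triplicate, % inhibition versus untreated. Human enzyme from E. coli or commercial; mouse enzyme from vas deferens/seminal vesicles. IC50 by four-parameter nonlinear regression.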

[4] = molecular target: T4, rat 5-LOX (Rattus norvegicus, UniProt P12527); assay: Cell-free fluorometric 5-LOX assay; format: biochemical
T4 sequence (P12527 1-673): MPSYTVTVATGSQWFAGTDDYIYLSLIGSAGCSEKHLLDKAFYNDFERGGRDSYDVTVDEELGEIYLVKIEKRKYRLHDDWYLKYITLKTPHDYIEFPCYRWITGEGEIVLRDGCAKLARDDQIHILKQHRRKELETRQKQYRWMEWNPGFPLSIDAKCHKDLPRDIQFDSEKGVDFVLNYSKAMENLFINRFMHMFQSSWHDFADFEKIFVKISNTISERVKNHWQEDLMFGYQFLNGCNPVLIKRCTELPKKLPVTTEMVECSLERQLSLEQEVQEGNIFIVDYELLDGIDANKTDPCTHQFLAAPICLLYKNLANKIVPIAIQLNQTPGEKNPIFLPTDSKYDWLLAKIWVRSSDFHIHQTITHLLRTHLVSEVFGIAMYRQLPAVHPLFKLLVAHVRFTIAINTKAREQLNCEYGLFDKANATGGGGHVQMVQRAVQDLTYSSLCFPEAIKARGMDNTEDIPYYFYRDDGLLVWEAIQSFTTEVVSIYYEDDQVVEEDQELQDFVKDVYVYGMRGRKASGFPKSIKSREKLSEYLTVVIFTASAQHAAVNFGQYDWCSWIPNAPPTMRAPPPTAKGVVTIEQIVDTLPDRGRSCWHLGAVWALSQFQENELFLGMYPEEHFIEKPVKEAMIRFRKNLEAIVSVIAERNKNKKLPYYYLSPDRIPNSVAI

[5] = system: carrageenan-induced hind paw edema of rats; assay: Carrageenan-induced rat paw edema model; format: in vivo, rat (male Fischer F344); conditions: for TXB2 levels in paw exudates / LTB4 levels in paw exudates / PGE2 levels in paw exudates / PGI2 levels in paw exudates: 400 ppm; for edema inhibition (maximum): 400 ppm in diet (oral), 3 hours after carrageenan injection; for LTB4 levels in paw exudates / PGE2 levels in paw exudates / PGI2 levels in paw exudates: compared to control (vehicle)
Outline: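 Male F344 rats (350–400 g) fed AIN-76A diet, either control or with compound or reference inhibitor at 400 ppm; separate saline group. 0.1 mL 1% λ-carrageenan in saline injected subplantar into left hind paw, saline into right. Dorsiventral paw thickness by digital caliper before and 1–6 h after injection; % edema inhibition. Paw exudate PGE2, LTB4, TXB2 and PGI2 measured by ELISA. Stomach and organs examined for ulcers.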

[6] = system: PGI2 production in LPS-stimulated macrophages of humans, mice, and rats; assay: PGI2 production in LPS-stimulated macrophages, range over species; format: cell-based; conditions: Macrophage
Outline: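 Human macrophages derived from THP-1 monocytes with PMA. Rat/mouse peritoneal macrophages collected by lavage with ice-cold DMEM, selected by glass adherence (1 h, 37°C), Trypan-blue checked. Cells in DMEM+10% FBS at 10,000 (96-well) or 40,000 (24-well) per well, given non-toxic compound doses, then LPS 10 µg/mL for 24 h. PGE2, PGI2 and LTB4 measured in supernatant. IC50 by four-parameter nonlinear regression.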

Compound	IC50 [1]	IC50 [2]	IC50 [3]	IC50 [4]	TXB2 levels in paw exudates [5]	edema inhibition (maximum) [5]	LTB4 levels in paw exudates [5]	PGE2 levels in paw exudates [5]	PGI2 levels in paw exudates [5]	IC50 ([6]; read-out: IC50 range PGI2 production)	gastrointestinal (and other) toxicity ([5]; 400 ppm in diet)	IC50 ([6]; read-out: IC50 PGI2 production)
CC1(C)Cc2c(-c3ccccc3)c(-c3ccc(Cl)cc3)c(CC(=O)O)n2C1 [Licofelone, reference compound]	2340 nM	2130 nM	14000 nM	640 nM	reduced	61.7%	reduced	reduced	reduced	850 to 910 nM	–	–
CC1(C)Cc2c(-c3ccccc3)c(-c3ccc(Cl)cc3)c(CC(=O)NCC(=O)O)n2C1 [LFA-9, 2-[[2-[2-(4-chlorophenyl)-6,6-dimethyl-1-phenyl-5,7-dihydropyrrolizin-3-yl]acetyl]amino]acetic acid]	2640 nM	2750 nM	870 nM	890 nM	maintained homeostasis	70.4%	reduced	reduced	spared	–	did not show any gastrointestinal toxicity; also recorded: did not show any gastrointestinal and any other toxicities	> 100000 nM
